Results on five molecules are retold here after ChEMBL document CHEMBL3352714, “Synthesis, in Vitro Covalent Binding Evaluation, and Metabolism of (14)C-Labeled Inhibitors of 11β-HSD1” (ACS Med Chem Lett, 2014).

A short description of series [1]: Volume of distribution at steady state in dog at 0.5 mg/kg, iv. The class given is ADME, organism-based, Canis lupus familiaris. On the set-up: dose 0.5 mg/kg, route intravenous. Conditions: in vivo, read-out: Vdss. Summed up:
(§1)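 Intravenous dose 0.5 mg/kg, formulated in 10% N,N-dimethylacetamide, 10% ethanol, 40% propylene glycol and 40% water. Values are averages of three animals per species.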

Series [2] in a line: Half life in rat at 0.5 mg/kg, iv. It counts as ADME, organism-based. Also on record: dose 0.5 mg/kg, route intravenous. Conditions: in vivo. In a few lines: as §1
A short description of series [3]: Cmax in dog at 2 mg/kg, po. It counts as ADME, organism-based, Canis lupus familiaris. On the set-up: dose 2 mg/kg, route oral. Conditions: in vivo. In a few lines:
(§2)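 Oral dose 2.0 mg/kg. Rat and dog received a solution in 15% HPβCD in Ora-Plus. Cynomolgus monkey received a suspension in 1% Tween 80 and 1% methylcellulose (4000 cps) in deionized water. Values are averages of three animals; iv reference dose was 0.5 mg/kg.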

The test system of a further series is Cynomolgus monkey. To be noted: Macaca fascicularis; at 10 mg/kg.
Series [4] can be described thus: Clearance in dog at 0.5 mg/kg, iv. It counts as ADME, organism-based, Canis lupus familiaris. On the set-up: dose 0.5 mg/kg, route intravenous. To be noted: in vivo. In a few lines: as §1
Series [5] in a line: Clearance in cynomolgus monkey at 0.5 mg/kg, iv. Conditions: in vivo. Also on record: dose 0.5 mg/kg, route intravenous. It counts as ADME, organism-based, Macaca fascicularis. Summed up: as §1
Series [6] can be described thus: Oral bioavailability in cynomolgus monkey at 2 mg/kg. It counts as ADME, organism-based, Macaca fascicularis. To be noted: in vivo. In a few lines: as §2
Series [7] in a line: Half life in dog at 0.5 mg/kg, iv. The class given is ADME, organism-based, Canis lupus familiaris. Also on record: dose 0.5 mg/kg, route intravenous. To be noted: in vivo. Summed up: as §1
Series [8] is described as follows: Clearance in rat at 0.5 mg/kg, iv. It counts as ADME, organism-based. Also on record: dose 0.5 mg/kg, route intravenous. To be noted: in vivo. Summed up: as §1
Series [9] can be described thus: Oral bioavailability in rat at 2 mg/kg. The class given is ADME, organism-based. Conditions: in vivo. In a few lines: as §2
Series [10] can be described thus: Volume of distribution at steady state in cynomolgus monkey at 0.5 mg/kg, iv. The class given is ADME, organism-based, Macaca fascicularis. On the set-up: dose 0.5 mg/kg, route intravenous. To be noted: in vivo, read-out: Vdss. In a few lines: as §1
Series [11] is described as follows: Volume of distribution at steady state in rat at 0.5 mg/kg, iv. It counts as ADME, organism-based. On the set-up: dose 0.5 mg/kg, route intravenous. To be noted: in vivo, read-out: Vdss. Summed up:
as §1

Series [12] can be described thus: Half life in cynomolgus monkey at 0.5 mg/kg, iv. Also on record: dose 0.5 mg/kg, route intravenous. To be noted: in vivo. It counts as ADME, organism-based, Macaca fascicularis. Summed up: as §1
Series [13] can be described thus: Oral bioavailability in dog at 2 mg/kg. Conditions: in vivo. It counts as ADME, organism-based, Canis lupus familiaris. In a few lines:
as §2

Series [14] in a line: Cmax in cynomolgus monkey at 2 mg/kg, po. The class given is ADME, organism-based, Macaca fascicularis. On the set-up: dose 2 mg/kg, route oral. To be noted: in vivo. In a few lines:
as §2

A short description of series [15]: Cmax in rat at 2 mg/kg, po. The class given is ADME, organism-based. On the set-up: dose 2 mg/kg, route oral. To be noted: in vivo. Summed up:
as §2

Series [16] has as its system Liver microsome. The series can be described thus: Oxidative metabolism in human liver microsomes assessed as protein covalent binding measured per mg protein at 10 uM after 1 hr in presence of NADPH.
Series [17] deals with Liver microsome. The series can be described thus: Oxidative metabolism in human liver microsomes assessed as protein covalent binding measured per mg protein at 10 uM after 1 hr in presence of NADPH.
A short description of series [18]: Drug metabolism in human hepatocytes assessed as total turnover after 2 hrs by LC-MS/MS-radiometric analysis. It counts as ADME, cell-based, Hepatocyte. To be noted: read-out: Drug metabolism. Summed up: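 14C-labeled compound incubated with human hepatocytes. Parent and radiolabeled metabolites were analyzed by tandem LC–MS/MS with radiometric detection and expressed as % of administered dose.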

As to `C[C@](O)(c1ccc(C(=O)N(C2CC2)[C@H]2CC[C@](COC(N)=O)(c3ccc(F)cc3)CC2)cc1)C(F)(F)F` (mixture of isomers), the Vd in series [1] is 1.2 L/kg; in [10], 1 L/kg; in series [11], 2.3 L/kg. In addition, the half-life in series [2] was 2580 min; in [7] it was 3.25 days; in series [12], 1620 min. The figures for the Cmax in series [3], in series [14] and in series [15] were 1840 ng/mL, 211 ng/mL and 1130 ng/mL, respectively. In addition, in the series on Cynomolgus monkey, the inhibition entry is “Dose-dependent effect”. Moreover, the clearance in series [4] is 0.2 mL/min/kg; in [5], 0.483 mL/min/kg; in series [8], 0.683 mL/min/kg. Also, the bioavailability in series [6] was determined as 38%; in [9], 72%; in series [13], 88%.
For the molecule `c1ccc2ccccc2c1`, the PB in the series on Liver microsome [16] is reported as 420 pmol.
Take `C[C@](O)(c1ccc(C(=O)N(C2CC2)[C@H]2CC[C@](CO[14C](N)=O)(c3ccc(F)cc3)CC2)cc1)C(F)(F)F`: the PB in the series on Liver microsome [17] and in the series on Liver microsome [16] was 15 pmol throughout.
As for `C[C@@H]1CN(CC2(C(N)=O)CC2)[14CH2][14CH2]N1S(=O)(=O)c1ccc([C@](C)(O)C(F)(F)F)cc1`, the PB in the series on Liver microsome [17] and in the series on Liver microsome [16] was 70 pmol throughout.
`C[C@](O)(c1ccc(S(=O)(=O)c2ccc([14C]#N)cc2Cl)cc1)C(F)(F)F`: the metabolised at 2 h in [18] worked out at 9.8%. Besides, the PB with Liver microsome [17] and with Liver microsome [16] was 370 pmol each time.
